EBV gp42 inh – blocks Epstein-Barr virus glycoprotein 42 binding. inhibition, % (tested at 21.74 µM). AID 1085. Fluorescence polarization binding assay, mP read-out. Q1HVG2. hit rate 0.42% among 220,000; in the data active means inhibition above about 50%
Target sequence (Q1HVG2 whole entry, looked up): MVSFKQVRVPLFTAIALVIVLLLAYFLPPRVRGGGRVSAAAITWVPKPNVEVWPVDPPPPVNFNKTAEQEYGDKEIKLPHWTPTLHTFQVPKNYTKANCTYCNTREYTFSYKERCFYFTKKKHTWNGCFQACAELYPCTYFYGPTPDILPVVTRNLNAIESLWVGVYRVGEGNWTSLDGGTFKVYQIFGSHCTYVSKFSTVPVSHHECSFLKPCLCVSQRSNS
EBNA-1 inh – blocks EBNA-1 binding to DNA; AID 1950; inhibition, % at 14.8 µM; EBNA-1 DNA binding, fluorescence polarization; hit rate 0.34% among 300,000; in the data active means inhibition above about 28%
HCV core dimer – HCV core protein dimerization inhibition. TR-FRET GST/Flag-core106 dimerization, 1536-well. hit rate 0.33% among 300,000. inhibition, % at 5 µM. AID 1899;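 active means inhibition above the mean of all tested compounds plus 3 SD, set per screening campaign, cut at about 45% in these data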
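System – GST-tagged and Flag-tagged HCV core protein residues 1-106 · Repeats – one well for each compound · Technique – TR-FRET 671 and 617 nm emission · Doses – one concentration, 5 µM, in 0.5% DMSO · Times – 4 h, 22.5 °C incubation · Also added – Eu donor and XL665 acceptor anti-tag antibodies · Measure – percent inhibition of core106 dimerization signal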
NS3 helicase inh – HCV NS3 helicase inhibition; inhibition, % at 10.9 µM; hit rate 0.56% among 290,000; NS3 helicase DNA unwinding, Cy5 molecular beacon fluorescence;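 active means inhibition above the mean of all tested compounds plus 3 SD, set per campaign, cut at about 35% in these data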;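 further: 0% = DMSO wells and 100% = thioflavine S control wells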
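Compound dosing – single dose, 10.9 µM nominal final, DMSO 0.8% final · System – NS3 helicase fragment of HCV · Buffer or medium – MOPS pH 6.5, MgCl2, DTT, Tween20, BSA · Signal – Cy5 beacon fluorescence read at start and 1 h · Also added – annealed dual-labelled DNA beacon duplex, ATP-started · Schedule – 1 h at 25 °C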
MEX-5 binding – C. elegans MEX-5 TCR-2 RNA binding activity; activity score (negative = inhibition of binding), % at 10 µM; MEX-5/FITC-TCR2 RNA binding, fluorescence polarization; hits give low values; hit rate 0.38% among 300,000; Q9XUB2;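 active means inhibition past about -25% in most replicates, and total fluorescence under double the plate's negative control median, limit read from the data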;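 further: 0% = DMSO and -100% = 5 µM competing unlabeled TCR2 RNA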
ZTA DNA inh – counter-screen for EBNA-1 inhibitors: inhibitors of Epstein-Barr virus ZTA; P03206; ZTA-DNA binding, fluorescence polarization; inhibition, % at 11 µM; hit rate 0.15% among 320,000; in the data active means inhibition above about 33%
Target sequence (P03206 whole entry, looked up): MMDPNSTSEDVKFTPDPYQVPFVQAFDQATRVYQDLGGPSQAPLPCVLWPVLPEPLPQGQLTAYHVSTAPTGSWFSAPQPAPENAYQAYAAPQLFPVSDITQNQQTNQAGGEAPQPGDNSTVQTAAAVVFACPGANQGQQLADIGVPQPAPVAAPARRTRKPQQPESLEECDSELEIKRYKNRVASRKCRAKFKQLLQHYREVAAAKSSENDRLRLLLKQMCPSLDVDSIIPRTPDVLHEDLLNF
NS3 hel confirm – HCV NS3 helicase inhibition, confirmation assay; AID 1943; inhibition, % at 10.9 µM; NS3 helicase DNA unwinding, Cy5 molecular beacon fluorescence; hit rate 31% among 1,600; shares compounds with NS3 helicase inh;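 active means inhibition above the mean of all tested compounds plus 3 SD, cutoff set per campaign, cut at about 36% in these data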
DNA FID counter – intercalator displacement, NS3 helicase counter-screen. shares compounds with NS3 helicase inh. DNA fluorescent intercalator displacement, fluorescence. inhibition, % at 7.9 µM. hit rate 4% among 1,600. AID 1945; in the data active means inhibition above about 37%;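 further: 0% = vehicle and 100% = reference compound; higher means more displacement of ethidium bromide from the DNA hairpin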
FID counter DR – displaces fluorescent intercalator from DNA, HCV helicase counter-screen | shares compounds with NS3 helicase inh | fluorescent intercalator displacement from DNA, fluorescence | IC50, µM | 120 tested, under 10 active | AID 2172; call rule not given here
Numbers without * were called inactive. In the library only some 1.7% were active in any assay of this set; here they are far more common.

For CCOC(=O)c1ccc2c(c1)nc(-c1ccccn1)n2CC the results were EBNA-1 inh -5, HCV core dimer -6, NS3 helicase inh 36*, MEX-5 binding 1, ZTA DNA inh -10, NS3 hel confirm 1 and DNA FID counter -17.
Screening Cn1cccc1CC(=O)NNC(=S)Nc1ccc(Cl)cc1 returned EBV gp42 inh 3, EBNA-1 inh -16, HCV core dimer -9, NS3 helicase inh 36*, MEX-5 binding -2, ZTA DNA inh -17, NS3 hel confirm -9 and DNA FID counter 10.
`Cc1ccc(C(=O)N2CCN(S(=O)(=O)N3CCCCC3)CC2)cc1` gave EBNA-1 inh -7, HCV core dimer 5, NS3 helicase inh -1, MEX-5 binding -15 and ZTA DNA inh -13.
Screening N#Cc1c2n(c3c(-c4ccccc4)ncnc13)CCC2 returned EBV gp42 inh 2, EBNA-1 inh 11, HCV core dimer 2, NS3 helicase inh -3, MEX-5 binding 0 and ZTA DNA inh 4.
Screening CCCc1cc(=O)[nH]c(SCC(=O)Nc2cc(S(=O)(=O)N3CCCCC3)ccc2C)n1 returned ZTA DNA inh -5.
O=C(CSc1ccc(Br)c2cccc(Cl)c12)Nc1ccc(S(=O)(=O)Nc2nccs2)cc1 was read as EBV gp42 inh -3, EBNA-1 inh 12, HCV core dimer 4, NS3 helicase inh 38*, MEX-5 binding 1, ZTA DNA inh 12, NS3 hel confirm 38* and DNA FID counter 8.
CSc1ccccc1NC(=O)CN(C)C(=O)c1ccc(NC(=O)c2cccs2)cc1 was read as ZTA DNA inh 15.
CCOC(=O)c1sc(N2C(=O)C(O)=C(C(=O)c3ccco3)C2c2ccc([N+](=O)[O-])cc2)nc1C (stereo unspecified) was read as EBNA-1 inh 1, HCV core dimer -3, NS3 helicase inh 37*, MEX-5 binding 0, ZTA DNA inh -17, NS3 hel confirm 106* and DNA FID counter 28.
O=C(N/N=C/c1ccc[nH]1)c1cc2ccccc2cc1O was read as EBNA-1 inh -16, HCV core dimer 1, NS3 helicase inh 41*, MEX-5 binding 2, ZTA DNA inh 3, NS3 hel confirm -14 and DNA FID counter 5.
`CCCn1c(=O)n(C)c(=O)c2c(SCC(=O)Nc3cc(C)on3)nc(C(C)(C)C)nc21` gave ZTA DNA inh -1.
Screening O=C1CC(=O)c2c1cccc2[N+](=O)[O-] returned EBV gp42 inh -2, NS3 helicase inh 37*, NS3 hel confirm 90* and DNA FID counter 16.
Cc1nn(C(C)C(=O)NC2CCCCCC2)c(=O)c2nn(-c3ccccc3)c(C)c12 (stereo unspecified) was read as EBNA-1 inh 8, HCV core dimer 6, NS3 helicase inh -5, MEX-5 binding -2 and ZTA DNA inh 11.
Screening COc1cc(/C=C2/C(=O)NN(c3ccc(C)c(Cl)c3)C2=O)cc([N+](=O)[O-])c1O returned NS3 helicase inh 37*, MEX-5 binding -11, NS3 hel confirm 68* and DNA FID counter -2.
O=C1c2ccc([N+](=O)[O-])cc2NC(c2ccco2)N1/N=C/c1ccco1 (stereo unspecified) was read as EBV gp42 inh -11, EBNA-1 inh 0, HCV core dimer 6, NS3 helicase inh 42*, MEX-5 binding -4, ZTA DNA inh -11, NS3 hel confirm -5 and DNA FID counter 21.

Bioassay records: PubChem BioAssay, several laboratories
